Active and inactive are the calls of the source. The calls are words filed in the database; no cut-off is given here.
How the values were obtained:
[1] = molecular target: T1, Serotonin (5-HT) receptor (Rattus norvegicus) (UniProt P35563+P35365+P32305+P31388+Q9JJ16+P28564+P30994+Q62758+P08909+P14842+P30940+P35364+P19327+P28565); assay: (§1) Ability to elicit head twitches in rats (a serotonin mimetic response); assay type: functional; parameters: concentration or dose not given beside the values
In short: (§2)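 Female Sprague-Dawley rats (150-250 g), compound given ip in 1% methylcellulose vehicle, dose as base weight; quantal scoring of rats showing at least one head twitch during a 2-min observation beginning 30 min after dosing; usually six rats per dose level; vehicle controls run.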

[2] = molecular target: T1, Serotonin (5-HT) receptor (Rattus norvegicus); assay: as §1; assay type: functional; parameters: concentration or dose not given beside the values; in short: as §2; remark: listed apart in the source
[3] = molecular target: T1, Serotonin (5-HT) receptor (Rattus norvegicus); assay: as §1; assay type: functional; parameters: concentration or dose not given beside the values; in short: as §2; remark: listed apart in the source
[4] = molecular target: Sodium-dependent serotonin transporter (Rattus norvegicus) (UniProt P31652); assay: Serotonin neuronal reuptake blocking activity was determined by the antagonism of the head twitch response induced in rats; assay type: functional; parameters: concentration or dose not given beside the values
In short: (§3)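 Female Sprague-Dawley rats (150-250 g) dosed ip with compound (1% methylcellulose vehicle, dose as base weight), then p-chloromethamphetamine 6.0 mg/kg ip 1 h later; head twitches observed 30 min after PCMA; scored as rats not twitching; usually six rats per dose; ED50 = dose antagonizing PCMA head twitch in 50% of animals, with 95% confidence limits.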

[5] = molecular target: Sodium-dependent serotonin transporter (Rattus norvegicus) (UniProt P31652); assay: (§4) Serotonin neuronal reuptake blocking activity was determined by the antagonism of the head twitch response induced by treatment of rats; assay type: functional; parameters: concentration or dose not given beside the values; in short: as §3
[6] = molecular target: Sodium-dependent serotonin transporter (Rattus norvegicus) (UniProt P31652); assay: as §4; assay type: functional; parameters: concentration or dose not given beside the values; in short: as §3; remark: listed apart in the source
Rattus norvegicus [7] = assay: Ability to elicit head twitches in rats a response characteristic of a serotonin mimetic action in the central nervous system was measured after 2 mg/kg of ip administration; assay type: functional; conditions: route intraperitoneal; in short: as §2
Rattus norvegicus [8] = assay: Ability to elicit head twitches in rats a response characteristic of a serotonin mimetic action in the central nervous system was measured after 0.67 mg/kg of ip administration; assay type: functional; conditions: route intraperitoneal; in short: as §2
Rattus norvegicus [9] = assay: Ability to elicit head twitches in rats a response characteristic of a serotonin mimetic action in the central nervous system after 6 mg/kg of ip administration; assay type: functional; conditions: route intraperitoneal; in short: as §2
Rattus norvegicus [10] = organism: Rattus norvegicus; assay: ED50 value expresses the inhibition of serotonin reuptake in rat.; assay type: functional; in short: as §3
Rattus norvegicus [11] = assay: Ability to elicit head twitches in rats a response characteristic of a serotonin mimetic action in the central nervous system was measured after 1.0 mg/kg of ip administration; assay type: functional; conditions: route intraperitoneal; in short: as §2
Rattus norvegicus [12] = assay: Ability to elicit head twitches in rats a response characteristic of a serotonin mimetic action in the central nervous system was measured after 3 mg/kg of ip administration; assay type: functional; conditions: route intraperitoneal; in short: as §2
Rattus norvegicus [13] = assay: Ability to elicit head twitches in rats a response characteristic of a serotonin mimetic action in the central nervous system after 9 mg/kg of ip administration; assay type: functional; conditions: route intraperitoneal; in short: as §2
Rattus norvegicus [14] = assay: Serotonin neuronal reuptake blocking activity was determined by the antagonism of the head twitch response induced in rats with p-chloromethamphetamine (PCMA) after 9 mg/kg of ip administration; assay type: functional; conditions: route intraperitoneal; in short: as §3
Rattus norvegicus [15] = assay: Serotonin neuronal reuptake blocking activity was determined by the antagonism of the head twitch response induced by treatment of rats with p-chloromethamphetamine (PCMA) after 3 mg/kg of ip administration; assay type: functional; conditions: route intraperitoneal; in short: as §3
Rattus norvegicus [16] = assay: Serotonin neuronal reuptake blocking activity was determined by the antagonism of the head twitch response induced by treatment of rats with p-chloromethamphetamine (PCMA) after 1 mg/kg of ip administration; assay type: functional; conditions: route intraperitoneal; in short: as §3
Rattus norvegicus [17] = assay: Ability to elicit head twitches in rats a response characteristic of a serotonin mimetic action in the central nervous system was measured after 3 mg/kg of ip administration; 11/36; assay type: functional; conditions: route intraperitoneal; in short: as §2
Rattus norvegicus [18] = assay: Ability to elicit head twitches in rats a response characteristic of a serotonin mimetic action in the central nervous system was measured after 1 mg/kg of ip administration; 5/36; assay type: functional; conditions: route intraperitoneal; in short: as §2
Rattus norvegicus [19] = assay: Serotonin neuronal reuptake blocking activity was determined by the antagonism of the head twitch response induced in rats with p-chloromethamphetamine (PCMA) after 9 mg/kg of ip administration; 24/36; assay type: functional; conditions: route intraperitoneal; in short: as §3
Rattus norvegicus [20] = assay: Serotonin neuronal reuptake blocking activity was determined by the antagonism of the head twitch response induced by treatment of rats with p-chloromethamphetamine (PCMA) after 3 mg/kg of ip administration; 13/36; assay type: functional; conditions: route intraperitoneal; in short: as §3
Rattus norvegicus [21] = assay: Serotonin neuronal reuptake blocking activity was determined by the antagonism of the head twitch response induced by treatment of rats with p-chloromethamphetamine (PCMA) after 1.0 mg/kg of ip administration; 5/36; assay type: functional; conditions: route intraperitoneal; in short: as §3
Rattus norvegicus [22] = assay: Ability to elicit head twitches in rats a response characteristic of a serotonin mimetic action in the central nervous system was measured after 2.0 mg/kg of ip administration; assay type: functional; conditions: route intraperitoneal; in short: as §2
Rattus norvegicus [23] = assay: Ability to elicit head twitches in rats a response characteristic of a serotonin mimetic action in the central nervous system after 6.0 mg/kg of ip administration; assay type: functional; conditions: route intraperitoneal; in short: as §2
Rattus norvegicus [24] = assay: Serotonin neuronal reuptake blocking activity was determined by the antagonism of the head twitch response induced in rats with p-chloromethamphetamine (PCMA) after 6.0 mg/kg of ip administration; assay type: functional; conditions: route intraperitoneal; in short: as §3
Rattus norvegicus [25] = assay: Serotonin neuronal reuptake blocking activity was determined by the antagonism of the head twitch response induced by treatment of rats with p-chloromethamphetamine (PCMA) after 2 mg/kg of ip administration; assay type: functional; conditions: route intraperitoneal; in short: as §3
Rattus norvegicus [26] = assay: Serotonin neuronal reuptake blocking activity was determined by the antagonism of the head twitch response induced by treatment of rats with p-chloromethamphetamine (PCMA) after 0.67 mg/kg of ip administration; assay type: functional; conditions: route intraperitoneal; in short: as §3
Rattus norvegicus [27] = assay: Serotonin neuronal reuptake blocking activity was determined by the antagonism of the head twitch response induced in rats with p-chloromethamphetamine (PCMA) after 40 mg/kg of ip administration; assay type: functional; conditions: route intraperitoneal
In short: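 Female Sprague-Dawley rats (150-250 g) dosed ip with compound in 1% methylcellulose vehicle. p-Chloromethamphetamine 6.0 mg/kg ip was given 1 h later, and head movements were observed 30 min after that. Scored as number of rats not showing head twitches. Six rats per dose unless otherwise noted. Doses expressed as base weight.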

Rattus norvegicus [28] = assay: Ability to elicit head twitches in rats a response characteristic of a serotonin mimetic action in the central nervous system after 40 mg/kg of ip administration; Animals succumbed; assay type: functional, organism-based; parameters: dose 40 mg/kg; in short: as §2
Rattus norvegicus [29] = assay: Serotonin neuronal reuptake blocking activity was determined by the antagonism of the head twitch response induced in rats with p-chloromethamphetamine (PCMA) after 40 mg/kg of ip administration; Animals succumbed; assay type: functional, organism-based; parameters: dose 40 mg/kg; in short: as §3
Rattus norvegicus [30] = assay: Ability to elicit head twitches in rats a response characteristic of a serotonin mimetic action in the central nervous system was measured after 1 mg/kg of ip administration; assay type: functional; conditions: route intraperitoneal; in short: as §2
Rattus norvegicus [31] = assay: Serotonin neuronal reuptake blocking activity was determined by the antagonism of the head twitch response induced in rats with p-chloromethamphetamine (PCMA) after 6 mg/kg of ip administration; assay type: functional; conditions: route intraperitoneal; in short: as §3

Sodium-dependent serotonin transporter (Rattus norvegicus), sequence (P31652 whole entry): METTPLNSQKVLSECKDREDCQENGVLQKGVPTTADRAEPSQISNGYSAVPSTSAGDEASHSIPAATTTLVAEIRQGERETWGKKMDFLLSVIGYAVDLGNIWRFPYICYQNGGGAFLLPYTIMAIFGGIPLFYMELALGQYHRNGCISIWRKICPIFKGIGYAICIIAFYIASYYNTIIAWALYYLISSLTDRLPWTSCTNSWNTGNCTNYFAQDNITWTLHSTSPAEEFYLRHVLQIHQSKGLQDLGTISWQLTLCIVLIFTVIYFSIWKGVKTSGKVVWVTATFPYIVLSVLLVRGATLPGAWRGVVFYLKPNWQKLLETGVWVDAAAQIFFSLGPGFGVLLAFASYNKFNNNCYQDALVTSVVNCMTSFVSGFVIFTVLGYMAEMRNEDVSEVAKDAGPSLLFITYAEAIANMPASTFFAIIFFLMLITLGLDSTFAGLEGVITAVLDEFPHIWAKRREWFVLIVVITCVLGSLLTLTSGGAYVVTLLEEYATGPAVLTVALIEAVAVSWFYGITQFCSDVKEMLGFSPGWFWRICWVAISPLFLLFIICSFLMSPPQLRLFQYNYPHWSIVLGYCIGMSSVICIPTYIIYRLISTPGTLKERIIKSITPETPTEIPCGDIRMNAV

| Compound | Activity [1] | Activity [2] | Activity [3] | PCMA antagonism [4] | PCMA antagonism [5] | PCMA antagonism [6] | also measured |
| --- | --- | --- | --- | --- | --- | --- | --- |
| Clc1ccc2nc(N3CCNCC3)c(Sc3ccccc3)nc2c1 | 1 | 1 | 0 | 1 | 2 | 1 | – |
| O=C1CN(c2cnc3ccccc3n2)CCN1 | 0 | 0 | 3 | – | – | – | – |
| COc1ccc2ncc(N3CCNCC3)nc2c1 | – | – | – | – | – | – | Activity (Rattus norvegicus [7]): 5; Activity (Rattus norvegicus [8]): 1; Activity (Rattus norvegicus [9]): 6 |
| Clc1cc2ncc(N3CCNCC3)nc2cc1Cl | 2 | 0 | 1 | 3 | 4 | 1 | – |
| CN(C)CCCN1c2ccccc2CCc2ccc(Cl)cc21 [CLOMIPRAMINE] | – | – | – | – | – | – | ED50 (Rattus norvegicus [10]): 2 mg/kg |
| CN1CCN(c2cnc3cc(Cl)ccc3n2)CC1.Cl | – | – | – | – | – | – | Activity (Rattus norvegicus [11]): 0; Activity (Rattus norvegicus [12]): 1; Activity (Rattus norvegicus [13]): 1; PCMA antagonism (Rattus norvegicus [14]): 4; PCMA antagonism (Rattus norvegicus [15]): 2; PCMA antagonism (Rattus norvegicus [16]): 2 |
| N#Cc1ccc2nc(N3CCNCC3)cnc2c1 | – | – | – | – | – | – | Activity (Rattus norvegicus [17]): 11; Activity (Rattus norvegicus [18]): 5; PCMA antagonism (Rattus norvegicus [19]): 24; PCMA antagonism (Rattus norvegicus [20]): 13; PCMA antagonism (Rattus norvegicus [21]): 5 |
| Oc1nc2ccccc2nc1N1CCNCC1 | 6 | 2 | 0 | 1 | – | – | – |
| CN1CCN(c2nc3ccc(S(N)(=O)=O)cc3nc2Cl)CC1 | 1 | 3 | 4 | 2 | 2 | 2 | – |
| Cl.O=[N+]([O-])c1ccc2ncc(N3CCNCC3)nc2c1 | – | – | – | – | – | – | Activity (Rattus norvegicus [22]): 0; Activity (Rattus norvegicus [8]): 1; Activity (Rattus norvegicus [23]): 0; PCMA antagonism (Rattus norvegicus [24]): 4; PCMA antagonism (Rattus norvegicus [25]): 5; PCMA antagonism (Rattus norvegicus [26]): 2 |
| Cl.FC(F)(F)c1ccc2nc(N3CCNCC3)c(Sc3ccccc3)nc2c1 | 2 | 2 | 0 | – | 0 | 1 | PCMA antagonism (Rattus norvegicus [27]): 0 |
| Oc1ccc2nc(N3CCNCC3)cnc2c1 | 0 | 0 | 1 | 2 | 0 | – | – |
| c1ccc2nc(N3CCNCC3)cnc2c1 | 12 | 9 | – | – | 2 | 2 | Activity (Rattus norvegicus [28]): Active; PCMA antagonism (Rattus norvegicus [29]): Active |
| Cc1cccc2nc(N3CCNCC3)cnc12.Cl | – | – | – | – | – | – | Activity (Rattus norvegicus [12]): 4; Activity (Rattus norvegicus [30]): 0; Activity (Rattus norvegicus [13]): 5; PCMA antagonism (Rattus norvegicus [14]): 1; PCMA antagonism (Rattus norvegicus [15]): 1; PCMA antagonism (Rattus norvegicus [16]): 0 |
| CN1CCN(c2nc3ccccc3nc2O)CC1 | 0 | 0 | 6 | 0 | 0 | 1 | – |
| Fc1ccc2nc(N3CCNCC3)cnc2c1 | – | – | – | 4 | 2 | 2 | Activity (Rattus norvegicus [7]): 4; Activity (Rattus norvegicus [8]): 4; Activity (Rattus norvegicus [9]): 5 |
| CS(=O)(=O)c1ccc2nc(N3CCNCC3)cnc2c1 | – | – | – | – | – | – | Activity (Rattus norvegicus [7]): 1; Activity (Rattus norvegicus [8]): 0; Activity (Rattus norvegicus [9]): 2; PCMA antagonism (Rattus norvegicus [31]): 0; PCMA antagonism (Rattus norvegicus [25]): 0; PCMA antagonism (Rattus norvegicus [26]): 2 |

Source: ChEMBL document CHEMBL1121884, “Piperazinylquinoxalines with central serotoninmimetic activity” (1981)
